Screening data (PubChem)
Env fusion inh: blocks HIV Env-driven cell-cell fusion | HeLa-JRFL Env/CEM21 cell fusion, luciferase | inhibition, % at 12.3 µM | hit rate 1.1% among 360,000;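 active means mean replicate inhibition score of at least 50 and every replicate individually at or above 50; inconclusive means only one of the two criteria met; inactive means mean below 50 and not all replicates reaching 50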
Wnt bcat act: activators of Wnt/beta-catenin signaling. Wnt/beta-catenin reporter cell assay, activator, plate reader. activation, % at 9.35 µM. AID 743398. hit rate 1.2% among 300,000; in the data active means activation above about 30%, passing the limit was not always enough; inconclusive means no clear call, values can overlap the other calls
Cneo AK release: causes C. neoformans cell lysis | lysis activity, % at 15 µM | adenylate kinase release luminescence, 4 h; normalised: neutral wells 0, clomiphene wells 100 | hit rate 0.2% among 360,000;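 active means mean lysis activity across replicates of at least 80%, whatever share of replicates individually reach that level; inactive means mean lysis activity below 80%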
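Signal: Adenylate kinase release luminescence | Assay system: Log-phase Cryptococcus neoformans yeast cells | Input: Cells at 5 × 10^6 per mL | Buffer or medium: Fresh YPD growth medium | Compound: Single dose | Schedule: Static 4 h at 37 °C with compound, 1 h detection | Controls: Clomiphene | Read-out: Luminescence rise reflecting yeast cell lysis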
MITF TRPM1 HTS: MITF TRPM1 promoter activation in melanoma cells | SK-MEL-5 TRPM1-promoter luciferase, 24 h; % of positive control, neutral wells = 0 | activation, % at 12.5 µM | hit rate 0.75% among 300,000;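 active means mean activation of at least 80% with every replicate also reaching 80%; inconclusive means mean reaches 80% but some replicate falls short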
esBAF inh: inhibitors of esBAF chromatin remodeling in mouse ES cells; Bmi1-luciferase knock-in reporter, 24 h; 100% = twice the neutral-well signal; reporter increase, % at 12.5 µM; hit rate 2% among 350,000; in the data active means activation above about 40%; inconclusive means no clear call, values can overlap the other calls;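 further: a rise in the Bmi1 reporter signal indicates esBAF inhibition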
ERAP1 inh: blocks human ERAP1 aminopeptidase activity. Q9NZ08. recombinant ERAP1, Leu-AMC fluorescence, 60 min. inhibition, % at 10.7 µM. hit rate 0.15% among 340,000. AID 652197;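 active means mean replicate inhibition of at least 30%, or all replicates individually reaching that 30% level; inactive means mean below 30% and not every replicate reaching it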
Target sequence (Q9NZ08 whole entry, looked up): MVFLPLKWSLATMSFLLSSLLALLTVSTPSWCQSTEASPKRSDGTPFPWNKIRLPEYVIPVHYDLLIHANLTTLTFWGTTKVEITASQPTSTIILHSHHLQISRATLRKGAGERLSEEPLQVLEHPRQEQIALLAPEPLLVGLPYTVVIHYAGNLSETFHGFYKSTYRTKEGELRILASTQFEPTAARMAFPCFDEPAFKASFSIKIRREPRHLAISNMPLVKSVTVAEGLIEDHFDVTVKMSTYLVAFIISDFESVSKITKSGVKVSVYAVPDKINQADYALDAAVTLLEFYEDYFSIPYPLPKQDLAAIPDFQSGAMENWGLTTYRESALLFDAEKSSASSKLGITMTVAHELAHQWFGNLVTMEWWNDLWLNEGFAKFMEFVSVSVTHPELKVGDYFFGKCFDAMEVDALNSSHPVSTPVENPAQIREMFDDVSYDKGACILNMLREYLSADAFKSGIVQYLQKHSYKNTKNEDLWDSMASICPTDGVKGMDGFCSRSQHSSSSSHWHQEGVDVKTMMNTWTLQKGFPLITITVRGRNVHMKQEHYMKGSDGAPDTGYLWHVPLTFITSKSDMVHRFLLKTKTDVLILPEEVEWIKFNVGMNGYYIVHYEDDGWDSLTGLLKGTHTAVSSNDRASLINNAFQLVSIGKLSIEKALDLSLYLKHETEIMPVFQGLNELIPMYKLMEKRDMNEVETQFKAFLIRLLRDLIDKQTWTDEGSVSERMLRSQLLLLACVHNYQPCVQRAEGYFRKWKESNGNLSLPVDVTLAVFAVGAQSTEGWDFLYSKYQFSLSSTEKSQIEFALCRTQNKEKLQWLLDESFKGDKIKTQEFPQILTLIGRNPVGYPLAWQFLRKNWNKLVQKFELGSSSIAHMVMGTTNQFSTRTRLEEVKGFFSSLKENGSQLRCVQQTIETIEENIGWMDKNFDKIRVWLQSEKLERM
A number is an active result; [ ] = another dose, or the depositor's remark. Rows were chosen to be rich in hits. Some 3.5% of all compounds tested hit in one or more screens of this group.

C[C@@H]1CCCCO[C@H](CN(C)C(=O)NC2CCCCC2)[C@@H](C)CN([C@@H](C)CO)C(=O)c2cc(NS(=O)(=O)c3cn(C)cn3)ccc2O1 was read as Env fusion inh inactive, Cneo AK release inactive, esBAF inh inactive and ERAP1 inh inactive.
`N#Cc1ccccc1NC(=O)Nc1cccc(Cl)c1` gave MITF TRPM1 HTS inactive.
O=C(Cc1ccccc1)NC[C@H]1N[C@H](CO)[C@@H]1c1ccc(-c2ccccc2)cc1 was read as ERAP1 inh inactive.
Screening COc1ccc2c(c1)nc(N)n2Cc1ccccc1 returned Env fusion inh inactive, Cneo AK release inactive and MITF TRPM1 HTS inactive.
`COc1ccc(OCCCN2CCC(C(O)(c3ccccc3)c3ccccc3)CC2)cc1` gave Env fusion inh inactive, Wnt bcat act inactive and ERAP1 inh inactive.
`CC1CCN(c2nc3ccc(C(=O)NCCCN4CCCCC4C)cc3s2)CC1` (stereo unspecified) gave Env fusion inh inactive, Wnt bcat act inactive, Cneo AK release inactive and esBAF inh 72.2.
COc1ccc(-c2noc(N3CCC(C(=O)N4CCN(c5ccccn5)CC4)CC3)n2)cc1 was read as Env fusion inh 63, Wnt bcat act inactive, Cneo AK release inactive and MITF TRPM1 HTS inactive.
For O=C(Nc1ccc(C(=O)Oc2ccccc2)c(O)c1)c1ccccc1 the results were Env fusion inh inactive, Wnt bcat act inactive, MITF TRPM1 HTS inactive and ERAP1 inh inactive.
Screening CS/C(Nc1cc(Cl)ccc1Cl)=C(/C#N)C(=O)c1ccco1 returned Env fusion inh inactive, Wnt bcat act 37, Cneo AK release inactive, esBAF inh inactive and ERAP1 inh inactive.
`COc1ccc(NC(=O)N(C)C[C@H]2OCc3ccccc3-c3c(n(C)c4ccccc34)C(=O)N([C@H](C)CO)C[C@@H]2C)cc1` gave Cneo AK release 111, esBAF inh inactive and ERAP1 inh inactive.
Screening CC(=O)N/N=C\c1ccccc1OC/C=C/c1ccccc1 returned Env fusion inh inactive, Wnt bcat act 41.6, Cneo AK release inactive, MITF TRPM1 HTS inconclusive, esBAF inh 70.5 and ERAP1 inh inactive.
Screening CC(O)(CS(=O)(=O)Cc1ccccc1Cl)C(=O)Nc1cccc(C(F)(F)F)c1 (stereo unspecified) returned Env fusion inh inactive, Cneo AK release inactive, MITF TRPM1 HTS inactive and esBAF inh inactive.
`COc1cccc(NC(=O)N[C@H]2CC[C@H](CC(=O)NCc3ccncn3)O[C@@H]2CO)c1` gave Env fusion inh inactive, Cneo AK release inactive, esBAF inh inactive and ERAP1 inh inactive.
Cc1ccc(NC(=O)c2ccc(Br)o2)cc1S(=O)(=O)N(C)C was read as Env fusion inh inactive, Wnt bcat act inactive, MITF TRPM1 HTS inactive, esBAF inh 55.4 and ERAP1 inh inactive.
Screening CCS(=O)(=O)Nc1ccc2c(c1)C(=O)N(C)C[C@H](OC)[C@H](C)CN(C(C)=O)[C@H](C)CO2 returned Env fusion inh inactive, Cneo AK release inactive, esBAF inh inactive and ERAP1 inh inactive.
For COCC#Cc1ccc2c(c1)O[C@@H](CN(C)Cc1ccccc1)[C@H](C)CN([C@H](C)CO)S2(=O)=O the results were Env fusion inh inactive, Cneo AK release inactive, esBAF inh inactive and ERAP1 inh inactive.
`CO[C@H]1CN(C)C(=O)c2cc(NC(=O)c3ccc(F)cc3)ccc2OC[C@H](C)N(C(=O)CN(C)C)C[C@@H]1C` gave Env fusion inh 62[16.7 µM], Cneo AK release inactive, esBAF inh inactive and ERAP1 inh inactive.
CC1(Cc2ccc(Cl)cc2)C(=O)Nc2ccc(-c3cccnc3)cc21 (stereo unspecified) was read as Env fusion inh 69, Wnt bcat act inactive, Cneo AK release inactive, esBAF inh inactive and ERAP1 inh inactive.
`C[C@H](CO)N1C[C@H](C)[C@H](CN(C)Cc2ccc(-c3ccccc3)cc2)Oc2ccc(NC(=O)CCN3CCOCC3)cc2C1=O` gave Env fusion inh inactive, Cneo AK release inactive, esBAF inh inactive and ERAP1 inh inactive.
`CCc1cccc(NC(=O)Nc2cccs2)c1` gave Cneo AK release inactive, MITF TRPM1 HTS inactive and esBAF inh 59.
O=C(Cc1nc(=O)c2ccccc2s1)Nc1ccccc1 was read as Env fusion inh inactive, Cneo AK release inactive and esBAF inh 62.1.
